Assay outcomes from PubChem BioAssay.
UPR CHOP act: apoptotic UPR (CHOP) activation; activation, % at 10 µM; 0.34% of 330,000 active; CHO-CHOP luciferase reporter, luminescence; percent of tunicamycin response over DMSO baseline;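 active means at 10 µM dose, activation of 40% or more, normalized to positive control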;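 further: 100% = tunicamycin at 10 µg/mL and 0% = DMSO alone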
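Evaluation: % reporter activation, DMSO baseline versus tunicamycin full activation; System: CHO-CHOP luciferase reporter cell line; Input: 500 cells/well; Incubation: 6 h compound treatment, 37 °C; Measured by: Steady-Glo luciferase luminescence; Dosing: one dose, 10 µM in 0.5% DMSO; Buffer or medium: F12 medium, 10% FBS; Benchmarks: positive tunicamycin 10 µg/mL, negative DMSO alone.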
CHOP inhibitor: blocks CHOP induction under ER stress. AID 2732. inhibition, % at 10 µM. 3.8% of 220,000 active. CHO-K1 CHOP-promoter luciferase, tunicamycin-induced, 15-18 h;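 active means compounds that reduced the stress-induced luciferase reporter signal by more than about 70% of percent inhibition, limit read from the data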;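 further: 0% = tunicamycin plus vehicle and 100% = wells without tunicamycin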
UPR XBP1 act: adaptive UPR (XBP1) activation | CHO-XBP1 luciferase reporter, IRE1-XBP1 UPR activation, luminescence; percent of tunicamycin response, DMSO as zero | activation, % at 20 µM | 0.33% of 330,000 active | AID 463104;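 active means versus positive control, 20 µM dose yields 30% or more activation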;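 further: 100% = tunicamycin at 10 µg/mL and 0% = DMSO only wells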
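Test system: CHO-XBP1 luciferase reporter cells | Buffer or medium: Serum-containing F12 medium, 10% FBS | Schedule: 6 h compound exposure at 37 °C, 5% CO2 | Detection: Steady-Glo luciferase glow luminescence, 10 min after reagent addition | Read-out basis: Activation, % of tunicamycin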
TLR4 MyD88 comp: inhibitors of human TLR4-MyD88 binding | AID 861 | 0.18% of 200,000 active | HeLa CL3-4 TLR4/MyD88 BLA complementation, FRET ratio | inhibition, % at 8.4 µM | O00206+Q99836; in the data active means inhibition above about 25%;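 further: 0% = vehicle and 100% = reference inhibitor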
NOD2-RIPK2 inh: inhibitors of human NOD2-RIPK2 interaction; O43353; CHO BLA complementation NOD2-RIPK2, CCF4 ratio; inhibition, % at 4.98 µM; 0.38% of 360,000 active; AID 624267; in the data active means inhibition above about 21%;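 further: 0% = vehicle only and 100% = reference blocker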
TLR9-MyD88 block: blocks human TLR9 binding to MyD88; AID 504734; Q9NR96+Q99836; CHO BLA complementation TLR9-MyD88, CCF4 FRET ratio; 0.21% of 340,000 active; inhibition, % at 4.98 µM;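 active means inhibition above the mean over all tested compounds plus 3 SD, cut at about 21% in these data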;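 further: 0% = DMSO only wells and 100% = clavulanate BLA inhibitor control wells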
The depositor's hits bear a star; · = not tested or not shown. Only a selection was taken, and hits are over-represented in it overall.

SMILES	UPR CHOP act	CHOP inhibitor	UPR XBP1 act	TLR4 MyD88 comp	NOD2-RIPK2 inh	TLR9-MyD88 block
CC1=C(C(=O)OC(C)C)C(c2cccc(F)c2)N2C(=O)C(C)SC2=N1 (stereo not drawn)	-3	74*	-4	0	-12	4
OC(COc1ccc2ccccc2c1)CN1CCN(c2ccc(F)cc2)CC1 (stereo not drawn)	1	87*	-1	5	0	2
N#Cc1cccc(N=c2ssnc2Cl)c1	0	-1	5	-1	·	·
Cc1cc(F)ccc1S(=O)(=O)NCC(c1cccnc1)N1CCc2ccccc21 (stereo not drawn)	1	·	-5	·	11	2
Cc1cccc(/C(N)=N/OC(=O)CCCc2ccccc2)c1	-2	·	-1	·	-13	-7
CN(C)c1ccc(-c2ccnc3c2CC(C)(C(=O)NCC2CCOCC2)O3)cc1 (stereo not drawn)	·	·	·	·	4	·
Cc1ccc2nc(NC(=O)c3cccc(-c4cc5ccccc5oc4=O)c3)sc2c1	1	53	122*	-12	·	·
CCc1nc(SCC(=O)Nc2nnc(CC)s2)c2c(C)c(C)sc2n1	-1	96*	1	-11	-1	-2
CCCCc1c(C)c(C#N)c2nc3ccccc3n2c1Cl	·	106*	·	-1	·	·
CCCn1c(O)c(N=N)c2ccccc21	-1	25	1	-10	-17	1
COc1ccc(/C=C2\SC(=O)N(CC(=O)NCCC(C)C)C2=O)cc1OC	1	2	-4	·	0	5
O=[N+]([O-])c1ccc(NCCCNS(=O)(=O)c2ccc(Cl)cc2)c(Cl)c1	1	82*	0	-8	3	-6
CCCCn1c(SCC(=O)Nc2nnc(C(C)C)s2)nc2c1c(=O)n(C)c(=O)n2C	-2	49	1	-5	2	-2
CC(C)(C)C(=O)C(Cl)C(=O)Nc1ccccc1 (stereo not drawn)	21	80*	54*	·	10	11
Cc1nnc(SCC(=O)NC2CCCCCC2)n1N	1	·	0	·	-3	-11
O=S1(=O)CCC(n2nccc2-c2ccccc2)C1 (stereo not drawn)	1	·	-2	·	3	2
CCN1CCN(Cc2ccc(NC(=O)c3cc(NC(=O)c4cc(-c5ccc(OC)cc5)n[nH]4)cc(OC)c3)cc2C(F)(F)F)CC1	0	87*	4	·	5	-3
CCNc1oc(-c2ccccc2F)nc1S(=O)(=O)c1ccccc1	2	·	-6	·	-1	-5
CC(C)CNC(=O)C1(C)CCCN1C(=O)C(C)(C)Oc1ccc(Cl)cc1 (stereo not drawn)	·	·	·	·	-12	·
CC(=O)Nc1ccc(S(=O)(=O)NCc2ccc(C)cc2)cc1	-1	76*	0	7	3	8
C#CCOCCOCCOCCNc1nc(N2CCN(C(=O)CCCCCCCCCCNC(=O)[C@H](CO)n3cc(CCCSC)nn3)CC2)nc(N2CCN(C(=O)CCCCCCCCCCNC(=O)[C@H](CCCN=C(N)N)n3cc(C[C@@H](C)CC)nn3)CC2)n1	1	·	1	·	21*	7
Cc1ccc(-c2cc(C(F)F)nc(NCC3CCCO3)n2)cc1 (stereo not drawn)	1	86*	11	-19	-3	3
O=C(Nc1cccc(C(F)(F)F)c1)c1ccccc1NC(=O)C1CCCCC1	0	94*	-1	-10	-20	-3
CCOC(=O)C1=C(CSc2nc3ccccc3s2)NC(=O)NC1c1cc(C)ccc1C (stereo not drawn)	-1	75*	-2	-1	-7	-9
CCOc1ccc(NC(=O)COc2ccc(C(=O)NCCc3ccccc3)cc2)cc1	2	-14	-3	6	-4	1
O=C(Cc1ccccc1)Nc1ccccc1Sc1ccccc1	1	16	-2	-9	8	-1
CC(C)(C)c1ccc(C(=O)OCC(=O)Nc2sc3c(c2C#N)CCC3)cc1	0	90*	-3	7	1	-2
CCCOc1ccc(CNC(=S)NCc2ccc(OC(C)C)cc2)cc1	-2	82*	-4	24	0	-10
CCn1c(SCC(=O)N/N=C/c2ccc(OC)c(OC)c2)nc2ccccc21	0	21	2	-2	-1	-2
